Activity data for 18 compounds are collected here from ChEMBL document CHEMBL3259647, “Design, synthesis, and biological evaluation of potent dual agonists of nuclear and membrane bile acid receptors” (J Med Chem, 2014).

The target in experiment [1] is T1, Bile acid receptor (Homo sapiens) (UniProt Q96RI1).
T1 sequence (whole entry): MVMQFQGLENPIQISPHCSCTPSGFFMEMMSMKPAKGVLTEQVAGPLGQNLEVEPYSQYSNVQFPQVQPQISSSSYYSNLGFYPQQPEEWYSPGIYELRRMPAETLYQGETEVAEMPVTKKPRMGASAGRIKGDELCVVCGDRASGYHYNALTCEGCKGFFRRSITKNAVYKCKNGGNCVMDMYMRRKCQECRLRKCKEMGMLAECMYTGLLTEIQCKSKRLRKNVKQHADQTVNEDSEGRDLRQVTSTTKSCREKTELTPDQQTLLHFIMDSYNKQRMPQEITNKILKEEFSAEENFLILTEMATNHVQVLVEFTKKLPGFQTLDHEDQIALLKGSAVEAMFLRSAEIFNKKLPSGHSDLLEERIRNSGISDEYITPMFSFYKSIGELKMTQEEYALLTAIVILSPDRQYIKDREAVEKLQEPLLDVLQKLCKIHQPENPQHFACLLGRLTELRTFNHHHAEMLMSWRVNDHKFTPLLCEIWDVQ
Nature of the experiment: Transactivation of human FXR transfected in human HepG2 cells at 10 uM by beta-galactosidase reporter gene assay. The format is cell-based. The essentials:
(§1)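 HepG2 cells were grown at 37 °C in MEM with Earle's salts and 10% FBS, then plated at 5 × 10⁴ cells/well. They were transfected with pSG5-FXR, pSG5-RXR, pCMV-β-gal and the IR1 reporter p(hsp27)-TK-LUC, and stimulated 18 h starting 24 h post-transfection. Lines 2 and 3 give the test levels. CDCA 10 μM was the positive control. Luciferase was normalized to β-galactosidase.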
In general terms: In a reporter assay the amount or activity of a reporter protein is the signal.

The target in experiment [2] is T2, G-protein coupled bile acid receptor 1 (Homo sapiens) (UniProt Q8TDU6).
T2 sequence (whole entry): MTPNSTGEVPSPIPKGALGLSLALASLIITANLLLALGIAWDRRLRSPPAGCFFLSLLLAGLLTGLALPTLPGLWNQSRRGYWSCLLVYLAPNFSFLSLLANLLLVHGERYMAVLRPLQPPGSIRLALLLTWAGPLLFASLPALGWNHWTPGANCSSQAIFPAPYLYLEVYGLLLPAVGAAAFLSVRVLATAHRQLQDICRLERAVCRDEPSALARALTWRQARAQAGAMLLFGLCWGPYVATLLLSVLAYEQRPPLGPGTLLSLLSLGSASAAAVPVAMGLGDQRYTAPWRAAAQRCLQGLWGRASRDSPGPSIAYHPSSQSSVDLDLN
Nature of the experiment: Transactivation of human GP-BAR1 transfected in HEK293T cells assessed as induction of intracellular cAMP production at 10 uM after 18 hrs by cAMP responsive element containing luciferase reporter gene assay. The note with it: HEK-293T. The experiment is classed as functional, cell-based. In short, it runs like this:
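HEK-293T co-transfected with human GP-BAR1 and a CRE-driven luciferase reporter. Stimulated 24 h post-transfection for 18 h at 10 μM. TLCA 10 μM as receptor-dependent reference; forskolin 10 μM as receptor-independent cAMP control. Luciferase normalized to Renilla; mean ± standard error.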

In the next experiment the test system is HEK-293T. Nature of the experiment: Induction of cAMP production in GP-BAR1-deficient HEK293T cells at 10 uM by cAMP responsive element containing luciferase reporter gene assay. The format is functional, cell-based. The note with it: Homo sapiens. In short, it runs like this: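 Control transfection of HEK-293T with only the pGL4.29 CRE-luciferase and pGL4.70 Renilla vectors, without GP-BAR1. 24 h after transfection, cells exposed 18 h to 10 μM compound. Luciferase normalized to Renilla.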
For orientation: Changes in cAMP serve as a functional read-out for many G protein-coupled receptors.

Experiment [3] has as its target T1, Bile acid receptor (Homo sapiens). Kind of experiment: Antagonist activity at human FXR transfected in human HepG2 cells assessed as supression of CDCA-induced transcriptional activity at 50 uM by beta-galactosidase reporter gene assay. The format is cell-based. In short, it runs like this: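 HepG2 cells (MEM with Earle's salts, 10% FBS, 37 °C; 5 × 10⁴ cells/well) transfected with pSG5-FXR, pSG5-RXR, pCMV-βgal and p(hsp27)-TK-LUC IR1 reporter. 24 h post-transfection, treated 18 h with 10 μM CDCA plus 50 μM compound. Luciferase in lysates normalized to β-galactosidase activity. Statistics versus CDCA alone.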

Experiment [4] shares this target. Nature of the experiment: Transactivation of human FXR transfected in human HepG2 cells at 1 to 10 uM by beta-galactosidase reporter gene assay. The experiment is classed as cell-based. In short, it runs like this:
as §1

Experiment [5] concerns the target T3, G-protein coupled bile acid receptor 1 (Mus musculus) (UniProt Q80SS6).
T3 sequence (whole entry): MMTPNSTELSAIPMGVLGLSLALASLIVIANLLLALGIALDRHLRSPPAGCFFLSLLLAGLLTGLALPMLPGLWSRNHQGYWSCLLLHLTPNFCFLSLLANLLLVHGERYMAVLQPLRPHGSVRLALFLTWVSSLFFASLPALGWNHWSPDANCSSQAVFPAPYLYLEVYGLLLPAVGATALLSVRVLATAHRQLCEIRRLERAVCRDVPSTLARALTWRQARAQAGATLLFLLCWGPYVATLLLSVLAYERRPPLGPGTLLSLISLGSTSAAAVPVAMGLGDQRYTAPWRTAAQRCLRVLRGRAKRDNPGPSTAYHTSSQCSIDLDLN
Kind of experiment: Agonist activity at GP-BAR1 in mouse GLUTag cells assessed as increase in GLP-1 release. The experiment is classed as cell-based. In short, it runs like this: (§2)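 GLUTag enteroendocrine cells measuring intracellular cAMP generation and GLP-1 released into supernatant. Values are the mean ± SE of four to five experiments; significance is versus untreated cells.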

Experiment [6] addresses T3, G-protein coupled bile acid receptor 1 (Mus musculus). Kind of experiment: Agonist activity at GP-BAR1 in mouse GLUTag cells assessed as increase in intracellular cAMP level. The experiment is classed as functional, cell-based. In short, it runs like this:
as §2

The next experiment concerns Hepatocyte. Nature of the experiment: Upregulation of BESP mRNA expression in mouse primary hepatocytes isolated from FXR deficient mouse. The format is functional, cell-based. In short, it runs like this: (§3)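 Hepatocytes from wild-type or FXR−/− mice were analysed by real-time PCR for BSEP mRNA, as a measure of FXR-dependent target gene induction. Data are the mean SE of four experiments.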

Experiment [7] addresses T4, Bile acid receptor (Mus musculus) (UniProt Q60641).
T4 sequence (whole entry): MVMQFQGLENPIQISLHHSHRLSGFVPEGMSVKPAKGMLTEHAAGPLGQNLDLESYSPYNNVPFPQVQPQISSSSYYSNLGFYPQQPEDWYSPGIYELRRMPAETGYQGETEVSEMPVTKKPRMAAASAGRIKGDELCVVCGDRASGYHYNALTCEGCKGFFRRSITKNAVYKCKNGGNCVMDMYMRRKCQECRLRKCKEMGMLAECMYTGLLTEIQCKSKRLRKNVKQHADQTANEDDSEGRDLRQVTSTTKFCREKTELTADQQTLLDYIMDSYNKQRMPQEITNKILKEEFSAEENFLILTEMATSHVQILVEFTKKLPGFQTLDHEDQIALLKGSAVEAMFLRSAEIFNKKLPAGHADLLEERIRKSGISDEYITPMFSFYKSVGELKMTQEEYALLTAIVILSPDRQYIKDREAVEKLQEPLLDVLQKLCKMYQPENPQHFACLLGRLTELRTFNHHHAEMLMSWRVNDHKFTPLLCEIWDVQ
Kind of experiment: Agonist activity at FXR in mouse primary hepatocytes assessed as upregulation of BESP mRNA expression. The experiment is classed as cell-based. The conditions noted are these: Hepatocyte. In short, it runs like this: as §3

Active and inactive are the calls of the source. No cut-off for these calls is given here.

On to `C[C@H](CCCCCOS(=O)(=O)O)[C@H]1CC[C@H]2[C@@H]3[C@H](O)C[C@@H]4C[C@H](O)CC[C@]4(C)[C@H]3CC[C@]12C`, for which the result in experiment [1] and in [2] was Active. Moreover, in the experiment with HEK-293T, the result was inactive.
As to `C[C@H](CCCCCOS(=O)(=O)O)[C@H]1CC[C@H]2[C@@H]3[C@H](OS(=O)(=O)O)C[C@@H]4C[C@H](OS(=O)(=O)O)CC[C@]4(C)[C@H]3CC[C@]12C`, the result (in experiment [3]; with HEK-293T) was inactive.
On to `C=C[C@@]1(C)CC(=O)[C@]2(O)[C@@]3(C)[C@@H](O)CCC(C)(C)[C@@H]3[C@H](O)[C@H](OC(C)=O)[C@@]2(C)O1`, for which the outcome in the experiment on HEK-293T was Active.
Regarding `C[C@H](CCCOS(=O)(=O)O)[C@H]1CC[C@H]2[C@@H]3[C@@H](OS(=O)(=O)O)C[C@@H]4C[C@H](OS(=O)(=O)O)CC[C@]4(C)[C@H]3CC[C@]12C`, the outcome (in [3]; in the experiment on HEK-293T) was inactive.
Take `C[C@H](CCCOS(=O)(=O)O)[C@H]1CC[C@H]2[C@@H]3[C@H](O)C[C@@H]4C[C@H](O)CC[C@]4(C)[C@H]3CC[C@]12C`: the outcome (in experiment [3]; in the experiment on HEK-293T) was inactive.
On to `C[C@H](CCCOS(=O)(=O)O)[C@H]1CC[C@H]2[C@@H]3[C@@H](O)C[C@@H]4C[C@H](OS(=O)(=O)O)CC[C@]4(C)[C@H]3CC[C@]12C`, for which the outcome (in experiment [3]; in the experiment on HEK-293T) was inactive.
As to `C[C@H](CCC(=O)O)[C@H]1CC[C@H]2[C@@H]3[C@H](O)C[C@@H]4C[C@H](O)CC[C@]4(C)[C@H]3CC[C@]12C`, in the experiment on HEK-293T, the result was inactive.
With `C[C@H](CCCOS(=O)(=O)O)[C@H]1CC[C@H]2[C@@H]3[C@H](OS(=O)(=O)O)C[C@@H]4C[C@H](OS(=O)(=O)O)CC[C@]4(C)[C@H]3CC[C@]12C`, the outcome (in experiment [3]; with HEK-293T) was inactive.
`C[C@H](CCCCCOS(=O)(=O)O)[C@H]1CC[C@H]2[C@@H]3[C@@H](O)C[C@@H]4C[C@H](O)CC[C@]4(C)[C@H]3CC[C@]12C`: the result (in experiment [3]; in the experiment with HEK-293T) was inactive.
Consider `CC[C@H]1[C@@H](OS(=O)(=O)O)[C@@H]2[C@H](CC[C@]3(C)[C@@H]([C@H](C)CCOS(=O)(=O)O)CC[C@@H]23)[C@@]2(C)CC[C@@H](OS(=O)(=O)O)C[C@@H]12`, for which the result (in experiment [3]; in the experiment on HEK-293T) was inactive.
For `CC[C@H]1[C@@H](O)[C@@H]2[C@H](CC[C@]3(C)[C@@H]([C@H](C)CCOS(=O)(=O)O)CC[C@@H]23)[C@@]2(C)CC[C@@H](O)C[C@@H]12`, the result in experiment [4] was Active. In addition, in the experiment with HEK-293T, the result was inactive.
For the compound `C[C@H](CCCCCOS(=O)(=O)O)[C@H]1CC[C@H]2[C@@H]3[C@@H](OS(=O)(=O)O)C[C@@H]4C[C@H](OS(=O)(=O)O)CC[C@]4(C)[C@H]3CC[C@]12C`, the result (in [3]; with HEK-293T) was inactive.
`C[C@H](CCCCCOS(=O)(=O)O)[C@H]1CC[C@H]2[C@@H]3[C@@H](O)C[C@@H]4C[C@H](OS(=O)(=O)O)CC[C@]4(C)[C@H]3CC[C@]12C`: the outcome (in experiment [3]; in the experiment on HEK-293T) was inactive.
In the case of `C[C@H](CCCOS(=O)(=O)O)[C@H]1CC[C@H]2[C@@H]3[C@@H](O)C[C@@H]4C[C@H](O)CC[C@]4(C)[C@H]3CC[C@]12C`, the result (in [3]; in the experiment with HEK-293T) was inactive.
Take `C[C@H](CCCO)[C@H]1CC[C@H]2[C@@H]3[C@@H](O)C[C@@H]4C[C@H](OS(=O)(=O)O)CC[C@]4(C)[C@H]3CC[C@]12C`: the outcome (in experiment [3]; with HEK-293T) was inactive.
`C[C@H](CCC(=O)NCCOS(=O)(=O)O)[C@H]1CC[C@H]2[C@@H]3CC[C@@H]4C[C@H](O)CC[C@]4(C)[C@H]3CC[C@]12C`: the outcome in experiment [5], in [2] and in [6] was Active.
For the compound `CC[C@H]1[C@@H](O)[C@@H]2[C@H](CC[C@]3(C)[C@@H]([C@H](C)CCC(=O)O)CC[C@@H]23)[C@@]2(C)CC[C@@H](O)C[C@@H]12`, the result in experiment [5], in experiment [1], in experiment [7] and in [6] was Active. The result in the experiment on Hepatocyte and with HEK-293T was inactive.
For the compound `CC[C@H]1[C@@H](OS(=O)(=O)O)[C@@H]2[C@H](CC[C@]3(C)[C@@H]([C@H](C)CCCOS(=O)(=O)O)CC[C@@H]23)[C@@]2(C)CC[C@@H](OS(=O)(=O)O)C[C@@H]12`, the outcome (in experiment [3]; with HEK-293T) was inactive.
